In ChEMBL document CHEMBL1137665, “Antistaphylococcal activity of CG400549, a new experimental FabI inhibitor, compared with that of other agents” (2007):
≈ marks a conversion by molar mass, not a printed value.

How the values were obtained:
Type in all cases: functional
Staphylococcus aureus [1] = assay: Antimicrobial activity against vancomycin-resistant Staphylococcus aureus 509 Michigan by agar dilution CLSI method
Method in brief: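 Agar dilution MIC per CLSI methodology; calcium supplemented for daptomycin testing; vancomycin plates read after a full 24-h incubation.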

Staphylococcus aureus [2] = assay: Antimicrobial activity against vancomycin-intermediate Staphylococcus aureus 504 after 50 passages by multi-step resistance selection technique
Method in brief: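 Multistep selection: S. aureus strains (MSSA and MRSA, including VISA and VRSA) were passaged serially once daily in subinhibitory concentrations of each antimicrobial. Mutant and parent identities were confirmed by pulsed-field gel electrophoresis at the end of the study. Mutant MIC stability was checked after 10 daily subcultures on antibiotic-free media.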

Staphylococcus aureus [3] = assay: Antimicrobial activity against vancomycin-resistant Staphylococcus aureus 509 Michigan after 20 passages by multi-step resistance selection technique
Method in brief: (§1)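 Multistep selection: 10 S. aureus strains (8 MRSA incl. two VRSA, two VISA; 2 MSSA) serially passaged daily at subinhibitory concentrations of each antimicrobial; MICs of mutants retested and compared with parent; clone identity versus parent confirmed by pulsed-field gel electrophoresis at study end.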

Staphylococcus aureus [4] = assay: Antimicrobial activity against vancomycin-resistant Staphylococcus aureus 510 Hershey after 18 passages by multi-step resistance selection technique; method in brief: as §1
Staphylococcus aureus [5] = assay: Antimicrobial activity against methicillin-resistant Staphylococcus aureus 525 after 20 passages by multi-step resistance selection technique
Method in brief: (§2)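 Multistep selection by daily serial passage of each strain in subinhibitory drug concentrations for the stated number of passages. Mutant MIC was then determined. Identity of mutants and parents was confirmed by pulsed-field gel electrophoresis.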

Staphylococcus aureus [6] = assay: Antimicrobial activity against methicillin-resistant Staphylococcus aureus 547 after 21 passages by multi-step resistance selection technique; method in brief: as §2
Staphylococcus aureus [7] = assay: Antimicrobial activity against vancomycin-intermediate Staphylococcus aureus 555 Hershey after 50 passages by multi-step resistance selection technique; method in brief: as §1
Staphylococcus aureus [8] = assay: Antimicrobial activity against methicillin-susceptible Staphylococcus aureus 540 after 24 passages by multi-step resistance selection technique; method in brief: as §2
Staphylococcus aureus [9] = assay: Antimicrobial activity against methicillin-susceptible Staphylococcus aureus 543 after 17 passages by multi-step resistance selection technique; method in brief: as §2
Staphylococcus aureus [10] = assay: Antimicrobial activity against panton-valentine leukocidin-negative community-acquired methicillin-resistant Staphylococcus aureus 481 after 14 passages with daptomycin measured after 10 antibiotic-free subculture by multi-step resistance selection technique
Method in brief: (§3)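 Mutants from multistep daily serial passage in subinhibitory drug were then subcultured daily 10 times on antibiotic-free medium. MIC was redetermined after these subcultures to assess stability. Clone identity was checked by pulsed-field gel electrophoresis.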

Staphylococcus aureus [11] = assay: Antimicrobial activity against panton-valentine leukocidin-positive community-acquired methicillin-resistant Staphylococcus aureus 490 after 22 passages with Linezolid measured after 10 antibiotic-free subculture by multi-step resistance selection technique
Method in brief: (§4)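 Multistep-selected mutants (daily passage at subinhibitory drug levels) then subcultured 10 times daily on antibiotic-free medium; MIC redetermined afterwards and compared with the MIC recorded at the end of selection; clone identity to parent checked by pulsed-field gel electrophoresis.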

Staphylococcus aureus [12] = assay: Antimicrobial activity against vancomycin-intermediate Staphylococcus aureus 504 after 14 passages with CG400549 measured after 10 times antibiotic-free subculture by multi-step resistance selection technique; method in brief: as §4
Staphylococcus aureus [13] = assay: Antimicrobial activity against vancomycin-intermediate Staphylococcus aureus 504 after 16 passages with quinupristin-dalfopristin measured after 10 times antibiotic-free subculture by multi-step resistance selection technique; method in brief: as §4
Staphylococcus aureus [14] = assay: Antimicrobial activity against vancomycin-resistant Staphylococcus aureus 509 Michigan after 14 passages with CG400549 measured after 10 antibiotic-free subculture by multi-step resistance selection technique; method in brief: as §4
Staphylococcus aureus [15] = assay: Antimicrobial activity against vancomycin-resistant Staphylococcus aureus 509 Michigan after 28 passages with Linezolid measured after 10 antibiotic-free subculture by multi-step resistance selection technique; method in brief: as §4
Staphylococcus aureus [16] = assay: Antimicrobial activity against vancomycin-resistant Staphylococcus aureus 509 Michigan after 18 passages with quinupristin-dalfopristin measured after 10 antibiotic-free subculture by multi-step resistance selection technique; method in brief: as §4
Staphylococcus aureus [17] = assay: Antimicrobial activity against vancomycin-resistant Staphylococcus aureus 510 Hershey after 18 passages with daptomycin measured after 10 antibiotic-free subculture by multi-step resistance selection technique; method in brief: as §4
Staphylococcus aureus [18] = assay: Antimicrobial activity against methicillin-resistant Staphylococcus aureus 547 by agar dilution CLSI method
Method in brief: (§5)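 CLSI agar dilution MIC against S. aureus clinical isolates. Calcium was added to the medium for daptomycin testing. Vancomycin plates were read after a full 24-h incubation.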

Staphylococcus aureus [19] = assay: Antimicrobial activity against methicillin-susceptible Staphylococcus aureus 543 by agar dilution CLSI method; method in brief: as §5
Staphylococcus aureus [20] = assay: Antimicrobial activity against panton-valentine leukocidin-negative community-acquired methicillin-resistant Staphylococcus aureus 481 after 14 passages by multi-step resistance selection technique; method in brief: as §2
Staphylococcus aureus [21] = assay: Antimicrobial activity against panton-valentine leukocidin-positive community-acquired methicillin-resistant Staphylococcus aureus 490 after 14 passages by multi-step resistance selection technique; method in brief: as §1
Staphylococcus aureus [22] = assay: Antimicrobial activity against methicillin-resistant Staphylococcus aureus 525 after 20 passages with daptomycin measured after 10 antibiotic-free subculture by multi-step resistance selection technique; method in brief: as §3
Staphylococcus aureus [23] = assay: Antimicrobial activity against methicillin-resistant Staphylococcus aureus 525 after 16 passages with quinupristin-dalfopristin measured after 10 antibiotic-free subculture by multi-step resistance selection technique; method in brief: as §3
Staphylococcus aureus [24] = assay: Antimicrobial activity against vancomycin-intermediate Staphylococcus aureus 555 Hershey after 14 passages with CG400549 measured after 10 antibiotic-free subculture by multi-step resistance selection technique; method in brief: as §4
Staphylococcus aureus [25] = assay: Antimicrobial activity against methicillin-susceptible Staphylococcus aureus 540 after 24 passages with daptomycin measured after 10 antibiotic-free subculture by multi-step resistance selection technique; method in brief: as §3
Staphylococcus aureus [26] = assay: Antimicrobial activity against methicillin-susceptible Staphylococcus aureus 540 after 36 passages with Linezolid measured after 10 antibiotic-free subculture by multi-step resistance selection technique; method in brief: as §3
Staphylococcus aureus [27] = assay: Antimicrobial activity against methicillin-susceptible Staphylococcus aureus 543 after 17 passages with daptomycin measured after 10 antibiotic-free subculture by multi-step resistance selection technique; method in brief: as §3
Staphylococcus aureus [28] = assay: Antimicrobial activity against methicillin-susceptible Staphylococcus aureus 543 after 15 passages with Linezolid measured after 10 antibiotic-free subculture by multi-step resistance selection technique; method in brief: as §3
Staphylococcus aureus [29] = assay: Antimicrobial activity against methicillin-susceptible Staphylococcus aureus 543 after 18 passages with quinupristin-dalfopristin measured after 10 antibiotic-free subculture by multi-step resistance selection technique; method in brief: as §3
Staphylococcus aureus [30] = assay: Antimicrobial activity against vancomycin-intermediate Staphylococcus aureus 504 after 14 passages by multi-step resistance selection technique; method in brief: as §1
Staphylococcus aureus [31] = assay: Antimicrobial activity against vancomycin-resistant Staphylococcus aureus 510 Hershey after 14 passages by multi-step resistance selection technique; method in brief: as §1
Staphylococcus aureus [32] = assay: Antimicrobial activity against methicillin-resistant Staphylococcus aureus 525 after 14 passages by multi-step resistance selection technique; method in brief: as §2
Staphylococcus aureus [33] = assay: Antimicrobial activity against methicillin-resistant Staphylococcus aureus 547 after 14 passages by multi-step resistance selection technique; method in brief: as §2
Staphylococcus aureus [34] = assay: Antimicrobial activity against vancomycin-intermediate Staphylococcus aureus 555 Hershey after 14 passages by multi-step resistance selection technique; method in brief: as §1
Staphylococcus aureus [35] = assay: Antimicrobial activity against methicillin-susceptible Staphylococcus aureus 540 after 14 passages by multi-step resistance selection technique; method in brief: as §2
Staphylococcus aureus [36] = assay: Antimicrobial activity against methicillin-susceptible Staphylococcus aureus 543 after 14 passages by multi-step resistance selection technique; method in brief: as §2
Staphylococcus aureus [37] = assay: Antimicrobial activity against panton-valentine leukocidin-positive community-acquired methicillin-resistant Staphylococcus aureus 490 after 17 passages by multi-step resistance selection technique; method in brief: as §1

Row | SMILES | MIC (Staphylococcus aureus [1]) [µg/mL] | MIC (Staphylococcus aureus [10]) [µg/mL] | MIC (Staphylococcus aureus [11]) [µg/mL] | MIC (Staphylococcus aureus [12]) [µg/mL] | MIC (Staphylococcus aureus [13]) [µg/mL] | MIC (Staphylococcus aureus [14]) [µg/mL] | MIC (Staphylococcus aureus [15]) [µg/mL] | MIC (Staphylococcus aureus [16]) [µg/mL] | MIC (Staphylococcus aureus [17]) [µg/mL] | MIC (Staphylococcus aureus [18]) [µg/mL] | MIC (Staphylococcus aureus [19]) [µg/mL] | MIC (Staphylococcus aureus [20]) [µg/mL] | MIC (Staphylococcus aureus [22]) [µg/mL] | MIC (Staphylococcus aureus [23]) [µg/mL] | MIC (Staphylococcus aureus [24]) [µg/mL] | MIC (Staphylococcus aureus [25]) [µg/mL] | MIC (Staphylococcus aureus [26]) [µg/mL] | MIC (Staphylococcus aureus [27]) [µg/mL] | MIC (Staphylococcus aureus [28]) [µg/mL] | MIC (Staphylococcus aureus [29]) [µg/mL] | further results
1 | CCCCCCCCCC(=O)N[C@@H](Cc1c[nH]c2ccccc12)C(=O)N[C@H](CC(N)=O)C(=O)N[C@@H](CC(=O)O)C(=O)N[C@@H]1C(=O)NCC(=O)N[C@@H](CCCN)C(=O)N[C@@H](CC(=O)O)C(=O)N[C@H](C)C(=O)N[C@@H](CC(=O)O)C(=O)NCC(=O)N[C@H](CO)C(=O)N[C@@H]([C@H](C)CC(=O)O)C(=O)N[C@@H](CC(=O)c2ccccc2N)C(=O)O[C@@H]1C | 1 (≈ 0.617 µM) | 8 (≈ 4.94 µM) | 1 (≈ 0.617 µM) | 1 (≈ 0.617 µM) | 2 (≈ 1.23 µM) | 1 (≈ 0.617 µM) | 2 (≈ 1.23 µM) | 1 (≈ 0.617 µM) | 4 (≈ 2.47 µM) | 1 (≈ 0.617 µM) | 1 (≈ 0.617 µM) | 8 (≈ 4.94 µM) | 2 (≈ 1.23 µM) | 1 (≈ 0.617 µM) | 8 (≈ 4.94 µM) | 2 (≈ 1.23 µM) | 2 (≈ 1.23 µM) | 4 (≈ 2.47 µM) | 2 (≈ 1.23 µM) | 2 (≈ 1.23 µM) | MIC (Staphylococcus aureus [2]): 16 µg/mL (≈ 9.87 µM); MIC (Staphylococcus aureus [3]): 8 µg/mL (≈ 4.94 µM); MIC (Staphylococcus aureus [4]): 8 µg/mL (≈ 4.94 µM); MIC (Staphylococcus aureus [5]): 8 µg/mL (≈ 4.94 µM); MIC (Staphylococcus aureus [6]): 8 µg/mL (≈ 4.94 µM); MIC (Staphylococcus aureus [7]): 32 µg/mL (≈ 19.7 µM); MIC (Staphylococcus aureus [8]): 8 µg/mL (≈ 4.94 µM); MIC (Staphylococcus aureus [9]): 8 µg/mL (≈ 4.94 µM); MIC (Staphylococcus aureus [21]): 8 µg/mL (≈ 4.94 µM)
2 | Cc1c(N)cccc1Cn1ccc(OCCc2cccs2)cc1=O [CG-400549] | 1 (≈ 2.94 µM) | 0.25 (≈ 0.734 µM) | 0.25 (≈ 0.734 µM) | 2 (≈ 5.87 µM) | 0.5 (≈ 1.47 µM) | > 64 | 0.5 (≈ 1.47 µM) | 1 (≈ 2.94 µM) | 0.125 (≈ 0.367 µM) | 0.125 (≈ 0.367 µM) | 0.125 (≈ 0.367 µM) | 2 (≈ 5.87 µM) | 0.125 (≈ 0.367 µM) | 0.125 (≈ 0.367 µM) | 2 (≈ 5.87 µM) | 0.125 (≈ 0.367 µM) | 0.125 (≈ 0.367 µM) | 0.125 (≈ 0.367 µM) | 0.125 (≈ 0.367 µM) | 0.125 (≈ 0.367 µM) | MIC (Staphylococcus aureus [30]): 2 µg/mL (≈ 5.87 µM); MIC (Staphylococcus aureus [31]): 4 µg/mL (≈ 11.7 µM); MIC (Staphylococcus aureus [32]): 4 µg/mL (≈ 11.7 µM); MIC (Staphylococcus aureus [33]): 32 µg/mL (≈ 94 µM); MIC (Staphylococcus aureus [34]): 2 µg/mL (≈ 5.87 µM); MIC (Staphylococcus aureus [35]): 16 µg/mL (≈ 47 µM); MIC (Staphylococcus aureus [36]): 8 µg/mL (≈ 23.5 µM); MIC (Staphylococcus aureus [37]): 8 µg/mL (≈ 23.5 µM)
